Compound activity deposited in PubChem BioAssay by Broad Institute.
In the library only some 5.9% were active in any assay of this set; here they are far more common.
IDH1 R132H inh: inhibitors of human IDH1 R132H. O75874. IDH1 R132H reductase, diaphorase/resazurin fluorescence, 60 min. inhibition, % at 10 µM. 70,000 tested, 0.18% active. AID 624101; in the data active means inhibition above about 34%; inconclusive means no clear call, values can overlap the other calls; inactive means below about 11%;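 further: 0% = DMSO and 100% = no enzyme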
Target sequence (O75874 whole entry R132H): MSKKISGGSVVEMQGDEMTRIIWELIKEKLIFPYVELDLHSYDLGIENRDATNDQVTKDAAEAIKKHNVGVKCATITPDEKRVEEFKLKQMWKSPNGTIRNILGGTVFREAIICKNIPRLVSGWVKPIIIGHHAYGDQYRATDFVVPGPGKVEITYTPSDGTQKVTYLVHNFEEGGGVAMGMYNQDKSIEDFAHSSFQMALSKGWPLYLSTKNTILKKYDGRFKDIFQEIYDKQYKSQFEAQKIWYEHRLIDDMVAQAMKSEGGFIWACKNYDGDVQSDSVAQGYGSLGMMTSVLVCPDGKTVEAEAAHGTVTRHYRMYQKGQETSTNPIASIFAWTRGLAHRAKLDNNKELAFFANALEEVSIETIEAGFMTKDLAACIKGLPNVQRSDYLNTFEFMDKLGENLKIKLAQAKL
T cruzi growth-1: T. cruzi proliferation inhibition; inhibition, % at 8.34 µM; 77,000 tested, 5.9% active; T. cruzi beta-gal in NIH3T3, GalScreen luminescence, 90 h; AID 624255;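 active means mean inhibition above about 93%, with at least 55% of replicates each passing it, limit read from the data, passing the limit was not always enough; inconclusive means only one of those two conditions holds; inactive means neither condition holds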
GASC1 inh: inhibitors of human demethylase GASC-1 KDM4C. GST-KDM4C 2-372, H3K9me3 peptide, LANCE TR-FRET. inhibition, % at 12.5 µM. 96,000 tested, 0.15% active. Q9H3R0;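 active means mean replicate inhibition above about 25%, with at least 55% of replicates also reaching it, limit read from the data, passing the limit was not always enough; inconclusive means only one of those two conditions met; inactive means neither condition met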
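reagent = H3K9me3 peptide substrate, Fe(II), 2-oxoglutarate | system = GST-tagged GASC-1 (JMJD2C) catalytic fragment, aa 2-372 | amount = enzyme final amount 10 nM | read-out = Fall in 671/618 emission ratio as inhibition | medium = HEPES buffer, pH 7.5, plus ascorbate | schedule = 30 min reaction, 60 min detection, RT | measured by = LANCE TR-FRET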
Pf Dd2 inh: P. falciparum Dd2 growth inhibition. SYBR Green, 72 h; active compounds read low. AID 1159554. 94,000 tested, 2.3% active. activity change, % at 10 µM; in the data active means activity change below about -80%; inconclusive means no clear call, values can overlap the other calls
T cruzi growth-2: Trypanosoma cruzi proliferation inhibition. AID 651739. shares compounds with T cruzi growth-1. inhibition, % at 8.35 µM. 5,600 tested, 72% active. T. cruzi beta-gal in NIH3T3, GalScreen luminescence, 90 h;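 active means mean replicate inhibition above about 95% and at least 55% of replicates individually reaching it, limit read from the data; inconclusive means only one of the two criteria is met; inactive means neither criterion is met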
T cruzi growth-3: blocks T. cruzi growth in NIH3T3 host cells; shares compounds with T cruzi growth-1; T. cruzi beta-gal in NIH3T3, GalScreen luminescence, 90 h; inhibition, % at 2.09 µM; 5,600 tested, 21% active;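 active means mean inhibition above about 95%, with at least 55% of replicates also reaching it, limit read from the data; inconclusive means meets just one of the two conditions; inactive means meets neither condition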;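 further: plate controls were neutral control median for no effect and positive control median for full effect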
3T3 cytotox: NIH/3T3 (mouse) viability loss; shares compounds with T cruzi growth-1; NIH/3T3 viability, CellTiter-Glo ATP luminescence, 90 h; cytotoxicity (signal decrease), % at 8.35 µM; 5,600 tested, 14% active; AID 651742;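 active means mean signal decrease across replicates above about 35% based on untreated-well scatter, with enough replicates individually passing, limit read from the data; inconclusive means no rule stated though some were filed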;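 further: 0% = median of neutral control wells and 100% = median of positive control wells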
3T3 cytotox 2: kills mouse NIH/3T3 fibroblasts; shares compounds with T cruzi growth-1; inhibition, % at 24.9 µM; NIH/3T3 viability, CellTiter-Glo ATP luminescence, 90 h; 5,600 tested, 56% active; AID 651744;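 active means mean loss of cell viability signal at or above a set limit, and enough replicates individually reaching it; inconclusive means meets only the mean limit or only the replicate share; inactive means meets neither condition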;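 further: 0% = median of neutral control wells and 100% = median of positive control wells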
An asterisk follows results filed as active; ? = inconclusive; · = no result given; ! = not confirmed by another sample.

SMILES	IDH1 R132H inh	T cruzi growth-1	GASC1 inh	Pf Dd2 inh	T cruzi growth-2	T cruzi growth-3	3T3 cytotox	3T3 cytotox 2
O=C(CC1CC1)N1CC[C@H]2[C@H](CO)Nc3ccc(-c4ccc(F)cc4)cc3[C@H]21	·	107.1*	-1.2	24.5	107.7*	102.9*	-18.2	16.8
Cc1ccc(S(=O)(=O)N(C)C[C@H]2Oc3c(cccc3N(C)C)C(=O)N([C@H](C)CO)C[C@@H]2C)cc1	-5.3	?	-1.0	-0.2	98.7*	15.2	8.2	27.8*
CNC[C@@H]1Oc2cc(C#CCC3CCCC3)ccc2S(=O)(=O)N([C@@H](C)CO)C[C@@H]1C	0.2	?	-2.4	-65.6	87.0	71.0	50.6*	105.6*
CC(C)CC#Cc1ccc2c(c1)O[C@@H](CN(C)Cc1ccc3c(c1)OCO3)[C@@H](C)CN([C@H](C)CO)S2(=O)=O	-1.5	92.7	·	-36.1	·	·	·	·
C[C@H](CO)N1C[C@H](C)[C@H](CN(C)Cc2ccc3c(c2)OCO3)Oc2cc(C#CCN(C)C)ccc2S1(=O)=O	0.0	76.4	0.5	?	·	·	·	·
C[C@@H]1CN([C@H](C)CO)S(=O)(=O)c2ccc(-c3cncnc3)cc2O[C@@H]1CN(C)Cc1ccncc1	20.5	16.9	4.0	7.1	·	·	·	·
O=C(CC1CC1)N1CC[C@@H]2[C@H](CO)Nc3ccc(-c4cccc(F)c4)cc3[C@@H]21	·	4.1	0.0	-14.2	·	·	·	·
CC(C)C#Cc1ccc2c(c1)O[C@@H](CN(C)Cc1cccnc1)[C@@H](C)CN([C@H](C)CO)S2(=O)=O	·	?	0.1	-21.5	99.2*	78.8	24.7	23.5
Cc1cc(C)c(NC(=O)CN(c2ccc(Cl)cc2)S(C)(=O)=O)c(C)c1	0.2	·	·	·	·	·	·	·
Cc1cc(C(=O)Nc2cccc3c2O[C@H](CN(C)C)[C@@H](C)CN([C@H](C)CO)C3=O)n(C)n1	·	12.6	-0.1	14.9	·	·	·	·
Cc1cccc(C)c1Nc1c(CN2C(=O)c3ccccc3C2=O)nc2ccc(Br)cn12	-1.5	·	·	·	·	·	·	·
COc1cccc(CNC(=O)[C@@H]2[C@@H](CO)[C@@H]3Cn4c(cccc4=O)[C@H]2N3C(=O)C2CCCCC2)c1	·	95.5*	-0.5	·	42.2	25.7	19.6	1.0
CNC[C@@H]1Oc2cc(C#Cc3ccccc3)ccc2S(=O)(=O)N([C@@H](C)CO)C[C@H]1C	-0.7	·	-2.4	-69.7	·	·	·	·
CN(C)C(=O)c1ccc(-c2ccc([C@H]3[C@@H](CO)N4CCCCN(S(C)(=O)=O)C[C@H]34)cc2)cc1	·	83.3	-0.2	15.5	·	·	·	·
C[C@@H]1CCCCO[C@H](CN(C)S(=O)(=O)c2cn(C)cn2)[C@@H](C)CN([C@@H](C)CO)C(=O)c2cc(NS(C)(=O)=O)ccc2O1	-2.4	-51.5	0.7	-25.3	·	·	·	·
CCC(=O)NC[C@H]1[C@H](c2ccc(C3=CCCC3)cc2)[C@@H](CO)N1C(=O)C1CC1	·	44.0	0.4	-10.9	·	·	·	·
COc1ccc(CN(C)C[C@@H]2OCCCC[C@@H](C)Oc3ccc(NC(=O)c4ccccc4)cc3C(=O)N([C@H](C)CO)C[C@H]2C)cc1	·	106.8*	-1.7	-55.6	91.2	80.2	3.9	80.5*
COc1ccc(CN(C)C[C@H]2OCCCC[C@H](C)Oc3ccc(NC(=O)Nc4ccccc4)cc3C(=O)N([C@@H](C)CO)C[C@@H]2C)cc1	·	106.3	-1.9	25.0	·	·	·	·
CCc1cnc(N2[C@@H](C#N)[C@H](c3ccc(C#Cc4ccccc4F)cc3)[C@@H]2CO)s1	·	110.1*	-1.3	-44.3	105.1*	94.3	10.7	1.6
C/C=C/c1ccc2c(c1)O[C@@H](CN(C)S(=O)(=O)c1ccc(C)cc1)[C@@H](C)CN([C@H](C)CO)S2(=O)=O	-0.9	113.6*	-3.4	-15.6	99.7*	80.6	31.7	67.3*
CC(C)C#Cc1ccc([C@H]2[C@@H](CO)N3CCCCN(C(=O)Nc4ccccc4)C[C@@H]23)cc1	·	113.3*	-0.2	6.6	107.5*	67.1	40.7*	33.8*
Cc1ccc(S(=O)(=O)Nc2ccc3c(c2)C(=O)N([C@@H](C)CO)C[C@H](C)[C@H](CN(C)S(=O)(=O)c2ccc(F)cc2)OCCCC[C@H](C)O3)cc1	·	115.9*	0.2	-73.5	104.3*	66.9	-2.3	9.2
C[C@H]1CN([C@@H](C)CO)C(=O)Cc2cc(N(C)C)ccc2O[C@@H]1CN(C)Cc1ccc(C(F)(F)F)cc1	-0.3	118.8*	-0.7	7.7	111.1*	82.5	-11.5	4.5
O=C(Cc1ccccc1)N1CC[C@H]2[C@H](CO)Nc3ccc(-c4cccc(F)c4)cc3[C@H]21	·	88.7	0.5	10.7	·	·	·	·
NC(=O)CSc1nnc(-c2ccccc2O)n1-c1ccccc1	0.1	·	·	·	·	·	·	·
SMILES	IDH1 R132H inh	T cruzi growth-1	GASC1 inh	Pf Dd2 inh	T cruzi growth-2	T cruzi growth-3	3T3 cytotox	3T3 cytotox 2
COc1cc(CCC(=O)O)cc(OC)c1OC	-0.4	·	·	·	·	·	·	·
C[C@@H]1CN([C@H](C)CO)C(=O)c2c(c3ccccc3n2C)-c2ccccc2CO[C@@H]1CN(C)C	-0.5	?	-0.2	-20.6	-16.0	-9.9	-17.9	1.4
CC(C)CC#Cc1ccc2c(c1)O[C@H](CN(C)C(=O)C1CCCCC1)[C@H](C)CN([C@H](C)CO)S2(=O)=O	·	110.7*	-0.8	-66.3	98.6*	106.4*	63.4*	104.3*
COc1ccc(-c2ccc([C@@H]3[C@@H](CO)N(C(=O)c4cccnc4)[C@H]3C#N)cc2)cc1	·	96.2*	-0.9	-26.5	63.5	-13.2	-18.3	11.3
C[C@@H]1CN([C@@H](C)CO)S(=O)(=O)c2ccc(-c3ccncc3)cc2O[C@@H]1CN(C)C(=O)c1ccc2c(c1)OCO2	-0.1	42.5	-1.4	6.9	·	·	·	·
C[C@@H]1CN([C@H](C)CO)C(=O)c2cc(NS(C)(=O)=O)ccc2O[C@@H](C)CCCCO[C@H]1CN(C)Cc1ccc(C(F)(F)F)cc1	·	115.7*	0.6	-33.6	107.5*	107.9*	0.9	98.0*
COc1ccccc1S(=O)(=O)N(C)C[C@H]1Oc2cc(/C=C/c3ccccc3)ccc2S(=O)(=O)N([C@@H](C)CO)C[C@@H]1C	-0.6	128.0*	4.9	-58.3	100.2*	101.0*	?	38.9*
C[C@@H]1CN([C@@H](C)CO)C(=O)c2cc(NC(=O)Nc3ccccc3)ccc2O[C@@H](C)CCCCO[C@@H]1CN(C)S(=O)(=O)c1ccccc1	-0.2	-16.1	0.6	-67.5	·	·	·	·
CCOc1ccc(NC(=O)Cn2cc(C(=O)OC)c3ccccc32)cc1	0.5	·	·	·	·	·	·	·
C[C@@H]1CN([C@@H](C)CO)C(=O)c2cc(NC(=O)Cc3cn(C)c4ccccc34)ccc2O[C@@H]1CN(C)Cc1ccc(Oc2ccccc2)cc1	0.2	93.3*	15.7	-14.9	96.0*	?	30.2	75.6*
C[C@H]1CCCCO[C@@H](CN(C)Cc2ccncc2)[C@@H](C)CN([C@@H](C)CO)C(=O)c2cc(NC(=O)Nc3ccc(C(F)(F)F)cc3)ccc2O1	10.7	101.0*	0.0	-63.1	97.4*	114.5*	-5.9	70.4*
O=C(C1CC1)N1CCCCN2[C@@H](CO)[C@H](c3ccc(C#CC4CCCC4)cc3)[C@@H]2C1	·	94.8	-1.2	2.8	·	·	·	·
